Shown are actives, neighbours in structure and some others; about 4.7% of the full set was active somewhere.
MC4R antagonist = MC4R antagonists of cAMP signaling, primary screen, cell-based, TR-FRET, antagonist arm of biased-ligand search. Melanocortin receptor 4 (Homo sapiens), P32245. MC4R-expressing cells, MTII-stimulated cAMP, LANCE TR-FRET. inhibition, % at 6.5 µM. 360,000 tested, 0.48% active;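 active = inhibition above its plate's cutoff, the mean of tested wells on that plate plus 3 SD, cut at about 29% in these data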
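Assay system: U2OS cells stably expressing human melanocortin 4 receptor (MC4R) / Dosing: 6.5 µM / Timing: compound 30 min, challenge 1 h, detection 1 h / Measured by: Eu-cAMP/anti-cAMP TR-FRET, emission 671 nm / Replicates: singlicate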
AHR act = AHR activators, primary screen, cell-based, luminescence, luciferase reporter, human. 320,000 tested, 2.5% active. activation, % at 5 µM. Aryl hydrocarbon receptor (Homo sapiens), P35869. AID 2796, 2010. AHR-responsive luciferase reporter cells; in the data active = activation above about 47%
m5-HT2A agonist = mouse Htr2a agonists via beta-arrestin recruitment, primary screen, cell-based, luminescence; CHO-K1 mHTR2A beta-arrestin complementation; percent of 30 µM serotonin response; activation, % at 7.6 µM; 360,000 tested, 0.66% active; AID 624169, 2012;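 active = activation above a run cutoff, the mean activation of all tested compounds plus 3 SD, cut at about 14% in these data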
MC4R barr agon = MC4R agonists recruiting beta-arrestin, primary screen, cell-based, luminescence, agonist arm of biased-ligand search; Melanocortin receptor 4 (Homo sapiens), P32245; U2OS MC4R beta-arrestin complementation; percent of melanotan II response, DMSO zero; 360,000 tested, 0.98% active; activation, % at 8.9 µM;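 active = activation above a per-plate cutoff, the mean activation of sample wells on that plate plus 3 SD, cut at about 8% in these data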
FXN GAA850 act = FXN promoter activators, primary screen, cell-based, luciferase luminescence, HEK293 lucGAA850. 360,000 tested, 0.56% active. HEK293 lucGAA850 FXN promoter luciferase reporter, 24 h; percent of 10 µM SAHA response. AID 540364, 2011. activation, % at 6 µM;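 active = activation above the average of all compounds screened plus 3 SD, cutoff fixed separately per campaign, cut at about 7.5% in these data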
AHR act confirm = AHR activators, confirmation, cell-based, luminescence, luciferase reporter, human; activation, % at 9 µM; 2,300 tested, 87% active; shares compounds with AHR act; human cells, AHR-responsive luciferase reporter; in the data active = activation above about 49%;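 also: HepG2 hepatoma cells carrying a DRE-driven firefly luciferase reporter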
PXR counter = human PXR activators, counter-screen for AHR activator project, cell-based, luciferase luminescence; 2,300 tested, 88% active; shares compounds with AHR act; cell-based PXR reporter; activation, % at 11.6 µM; in the data active = activation above about 11%;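 also: human hepatoma DPX-2 cells expressing full-length human PXR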
Target sequence (O75469 whole entry, looked up): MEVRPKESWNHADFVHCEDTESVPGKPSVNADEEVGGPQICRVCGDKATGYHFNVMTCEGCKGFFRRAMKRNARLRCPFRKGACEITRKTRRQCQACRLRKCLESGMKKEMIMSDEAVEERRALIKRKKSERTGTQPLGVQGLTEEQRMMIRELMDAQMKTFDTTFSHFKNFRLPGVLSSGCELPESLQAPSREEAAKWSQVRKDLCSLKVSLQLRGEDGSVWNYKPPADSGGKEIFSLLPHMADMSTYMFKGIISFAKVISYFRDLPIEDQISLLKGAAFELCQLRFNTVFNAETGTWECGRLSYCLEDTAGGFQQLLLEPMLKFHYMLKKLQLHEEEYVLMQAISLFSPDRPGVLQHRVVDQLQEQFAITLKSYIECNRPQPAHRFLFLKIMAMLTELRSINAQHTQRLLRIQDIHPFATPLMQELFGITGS
Numbers stand for hits; – = inactive; · = no result shown.

SMILES	MC4R antagonist	AHR act	m5-HT2A agonist	MC4R barr agon	FXN GAA850 act	AHR act confirm	PXR counter
CC(=O)Nc1ccc(/C=N/Nc2nc3ccccc3[nH]2)cc1	–	157	–	–	–	107	13
Cc1ccc(NC(=O)c2ccc3c(c2)OCCO3)cc1	–	–	–	–	–	·	·
O=C(Nc1ccc(OC(F)(F)F)cc1)c1ccc2nc[nH]c2c1	–	96	–	–	–	137	12
Nc1nc(Nc2ccc(Cl)cc2)nc(NCCO)c1[N+](=O)[O-]	–	111	–	–	–	193	25
O=C1/C(=C/c2ccc(O)cc2)SC(=S)N1Cc1cccnc1	–	–	–	–	–	·	·
Cc1cc(=O)[nH]c(SCC(=O)Nc2ccc(C(=O)O)cc2)n1	–	–	–	–	–	·	·
O=C(Nc1ccn(CCCN2CCN(c3ccccn3)CC2)c(=O)n1)OCc1ccccc1	–	·	–	–	–	·	·
COCc1cn(CC(=O)c2sc(NC(=O)C(C)(C)C)nc2C)nn1	·	·	–	·	·	·	·
Cc1ccc2c(c1)NC(=O)CC(c1ccccc1)=N2	–	–	–	–	–	·	·
CCC(=O)Nc1cc(OC)c(NC(=O)c2ccccc2)cc1OC	–	82	–	–	–	109	·
CN(C(=O)CN1C(=O)C2C3CC(C(Br)C3Br)C2C1=O)C1CCCCC1 (stereo not given)	–	–	–	–	–	·	·
COc1cc(/C=C/C(=O)NCc2ccccn2)cc(OC)c1OC	–	–	–	–	–	·	·
CC12CCC(=O)N1C(C(=O)Nc1nc3c(F)cc(F)cc3s1)CS2 (stereo not given)	–	97.4	–	–	–	79.3	151.5
CCNC(=O)/C(C#N)=C/c1c(N2CCN(c3ccccc3)CC2)nc2c(C)cccn2c1=O	–	79.7	–	–	–	69.0	19.0
O=C(CN(c1ccc(F)cc1)S(=O)(=O)c1ccc2c(c1)OCCO2)Nc1ccc2c(c1)OCO2	–	101	–	–	–	52	72
COc1ccc(C(=O)Nc2cc(OC)c(NC(=O)c3ccco3)cc2OC)cc1	–	82	–	–	–	110	·
COc1ccc(S(=O)(=O)N(C)CC(=O)NCc2ccco2)cc1Cl	–	–	–	–	–	·	·
CC(C)CNC(=O)C1(C)CCCN1C(=O)c1cccnc1Oc1ccccc1 (stereo not given)	–	·	–	–	–	·	·
CCCOc1ccccc1NC(=O)c1ccc(N)cc1	–	101	–	–	–	117	47
COc1ccc(NC(=O)NCCCN2CCc3ccccc3C2)cc1	–	–	–	–	–	·	·
COC(=O)c1c(-c2ccc(OC)cc2)sc2ccc(-c3ccc4c(c3)OCO4)cc12	–	–	–	–	–	·	·
COc1ccc(OC)c(/C=N/NC(=O)CNC(=O)c2ccc(S(=O)(=O)N3CCOCC3)cc2)c1	–	125	–	–	–	–	–
O=C(/C(=C(\[O-])c1ccccc1)[n+]1ccc2ccccc2c1)c1ccc(Cl)cc1	–	103	–	–	–	92	54
O=C(CCN1C(=O)C2CC=CCC2C1=O)Nc1ccc(S(=O)(=O)N2CCCCC2)cc1 (stereo not given)	–	·	–	–	–	·	·
CCOC(=O)C1=CN(Cc2cccc(-c3cccnc3)c2)S(=O)(=O)N(C)C1C (stereo not given)	–	·	–	–	–	·	·
SMILES	MC4R antagonist	AHR act	m5-HT2A agonist	MC4R barr agon	FXN GAA850 act	AHR act confirm	PXR counter
NC(=O)CC(NC(=O)Cc1ccc(Cl)cc1)c1ccc(NC2CC3CCC2C3)c([N+](=O)[O-])c1 (stereo not given)	–	–	–	–	–	·	·
O=C(Nc1nc2ccccc2n1Cc1ccc(Cl)cc1)c1ccco1	–	–	–	–	–	·	·
CCCC(=O)Nc1nn(C)c2nc3cc(C)ccc3cc12	·	84.8	·	·	·	53.0	·
COc1ccc(C(=O)N/C(=C\c2cn(C)c3ccccc23)C(=O)OCCN(C)C)cc1	–	100	–	–	–	109	94
CCOC(=O)C1CCN(C(=O)c2ccc3c(c2)C(=O)N(c2ccccc2C)C3=O)CC1	–	–	–	–	–	·	·
Cc1c2ccccc2nc2c(F)c(N(C)C)c(F)c(F)c12	–	122	–	–	–	–	46
Cn1ncc(C(=O)Nc2ccc(OC(F)(F)F)cc2)c1-n1cccc1	–	80.4	–	–	–	99.6	30.4
